Experimental data reported in ChEMBL document CHEMBL5357066, “Development of Novel Membrane Disrupting Lipoguanidine Compounds Sensitizing Gram-Negative Bacteria to Antibiotics” (ACS Med Chem Lett, 2024).
In brackets after ≈: the same amount, converted by molar mass.

Key:
[1] = test system: Pseudomonas aeruginosa; assay: Antibacterial activity against Pseudomonas aeruginosa NCTC 13437 assessed as bacterial growth inhibition incubated for overnight by microbroth dilution method; type: functional
Method in brief: (§1)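 Broth microdilution in Tryptic Soy Broth. DMSO stocks were diluted in TSB as 2-fold series. Overnight TSB cultures were back-diluted to OD 0.01 and mixed 1:1 with compound. Incubation was overnight at 37 °C. MIC was the lowest concentration without visible growth (<0.1 OD600). DMSO vehicle was checked at equivalent concentrations.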

[2] = test system: Staphylococcus aureus; assay: Antibacterial activity against methicillin sensitive Staphylococcus aureus ATCC 9144 assessed as bacterial growth inhibition incubated for overnight by microbroth dilution method; type: functional
Method in brief: (§2)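 Microbroth dilution in Tryptic Soy Broth. DMSO stocks were diluted in TSB as 2-fold series. Overnight TSB cultures were back-diluted to OD 0.01 and mixed 1:1 with compound. Incubation was overnight at 37 °C. MIC is the lowest concentration with no visible growth (<0.1 OD600). DMSO at equivalent concentrations was checked.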

[3] = test system: Staphylococcus aureus; assay: Antibacterial activity against methicillin resistant Staphylococcus aureus NCTC 13616 assessed as bacterial growth inhibition incubated for overnight by microbroth dilution method; type: functional; method in brief: as §2
[4] = test system: Staphylococcus aureus; assay: Antibacterial activity against methicillin resistant Staphylococcus aureus USA 300 assessed as bacterial growth inhibition incubated for overnight by microbroth dilution method; type: functional; method in brief: as §2
[5] = test system: Enterococcus faecalis; assay: Antibacterial activity against vancomycin resistant Enterococcus faecalis NCTC 12201 assessed as bacterial growth inhibition incubated for overnight by microbroth dilution method; type: functional; method in brief: as §2
[6] = test system: Enterococcus faecium; assay: Antibacterial activity against vancomycin resistant Enterococcus faecium NCTC 12204 assessed as bacterial growth inhibition incubated for overnight by microbroth dilution method; type: functional; method in brief: as §2
[7] = test system: Acinetobacter baumannii; assay: Antibacterial activity against Acinetobacter baumannii AYE assessed as bacterial growth inhibition incubated for overnight by microbroth dilution method; type: functional; method in brief: as §1
[8] = test system: Acinetobacter baumannii; assay: Antibacterial activity against Acinetobacter baumannii ATCC 17978 assessed as bacterial growth inhibition incubated for overnight by microbroth dilution method; type: functional; method in brief: as §1
[9] = test system: Pseudomonas aeruginosa; assay: Antibacterial activity against Pseudomonas aeruginosa PAO1 assessed as bacterial growth inhibition incubated for overnight by microbroth dilution method; type: functional; method in brief: as §1
[10] = test system: Escherichia coli; assay: Antibacterial activity against Escherichia coli NCTC 12923 assessed as bacterial growth inhibition incubated for overnight by microbroth dilution method; type: functional; method in brief: as §1
[11] = test system: Klebsiella pneumoniae; assay: Synergistic antibacterial activity against Klebsiella pneumoniae NCTC 13368 assessed as rifampicin MIC at <=0.25 times MIC incubated for overnight by microbroth dilution checkerboard assay; type: functional
Method in brief: (§3)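 Checkerboard microdilution under MIC conditions (TSB, overnight, 37 °C). Two-fold series of each agent were combined on one plate before bacteria were added, and single-agent MICs were measured on the same plate. FIC = sum of combination MIC/alone MIC for each agent, taken from the most synergistic well. Three independent repeats, mean ± SD. ≤0.5 was taken as strong synergy and 0.5–<1 as weak.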

[12] = test system: Klebsiella pneumoniae; assay: Synergistic antibacterial activity against […] Klebsiella pneumoniae M6 assessed as rifampicin MIC at <=0.25 times MIC incubated for overnight by microbroth dilution checkerboard assay; type: functional
Method in brief: (§4)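 Checkerboard run under the MIC conditions (TSB, overnight, 37 °C). Antibiotic and lipoguanidine 2-fold series were combined on one plate before bacteria were added. Growth/no-growth was scored as for the MIC (<0.1 OD600). Single-agent MICs were measured on the same plates. Three independent repeats were done.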

[13] = test system: Acinetobacter baumannii; assay: Synergistic antibacterial activity against Acinetobacter baumannii AYE assessed as rifampicin MIC at <=0.25 times MIC incubated for overnight by microbroth dilution checkerboard assay; type: functional; method in brief: as §3
[14] = test system: Acinetobacter baumannii; assay: Synergistic antibacterial activity against Acinetobacter baumannii ATCC 17978 assessed as rifampicin MIC at <=0.25 times MIC incubated for overnight by microbroth dilution checkerboard assay; type: functional; method in brief: as §3
[15] = test system: Pseudomonas aeruginosa; assay: Synergistic antibacterial activity against Pseudomonas aeruginosa PAO1 assessed as rifampicin MIC at <=0.25 times MIC incubated for overnight by microbroth dilution checkerboard assay; type: functional
Method in brief: (§5)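 Checkerboard microdilution in Tryptic Soy Broth, run like the MIC assay. Overnight TSB cultures were back-diluted to OD 0.01 and added 1:1 to the combined two-fold series of both agents, then incubated overnight at 37 °C. Growth/no-growth was called at <0.1 OD600. MICs alone were read on the same plates. FIC index came from the most synergistic well; three independent repeats, mean ± SD.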

[16] = test system: Pseudomonas aeruginosa; assay: Synergistic antibacterial activity against Pseudomonas aeruginosa NCTC 13437 assessed as rifampicin MIC at <=0.25 times MIC incubated for overnight by microbroth dilution checkerboard assay; type: functional; method in brief: as §5
[17] = test system: Escherichia coli; assay: Synergistic antibacterial activity against Escherichia coli NCTC 12923 assessed as rifampicin MIC at <=0.25 times MIC incubated for overnight by microbroth dilution checkerboard assay; type: functional; method in brief: as §3
[18] = test system: Staphylococcus aureus; assay: Antibacterial activity against methicillin sensitive Staphylococcus aureus 1199B assessed as bacterial growth inhibition incubated for overnight by microbroth dilution method; type: functional; method in brief: as §2
[19] = test system: Klebsiella pneumoniae; assay: Synergistic antibacterial activity against Klebsiella pneumoniae NCTC 13368 assessed as bacterial growth inhibition incubated for overnight in presence of PBMN by microbroth dilution method relative to control; type: functional
Method in brief: (§6)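 Adapted broth microdilution in TSB. The test compound was in a 2-fold dilution series, with PMBN added at a fixed 30 µg/mL. Bacteria at OD 0.02 were added, and plates were incubated overnight at 37 °C. Growth/no growth was read as for the MIC (<0.1 OD600).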

[20] = test system: Klebsiella pneumoniae; assay: Synergistic antibacterial activity against Klebsiella pneumoniae M6 assessed as bacterial growth inhibition incubated for overnight in presence of PBMN by microbroth dilution method relative to control; type: functional; method in brief: as §6
[21] = test system: Acinetobacter baumannii; assay: Synergistic antibacterial activity against Acinetobacter baumannii AYE assessed as bacterial growth inhibition incubated for overnight in presence of PBMN by microbroth dilution method relative to control; type: functional; method in brief: as §6
[22] = test system: Acinetobacter baumannii; assay: Synergistic antibacterial activity against Acinetobacter baumannii ATCC 17978 assessed as bacterial growth inhibition incubated for overnight in presence of PBMN by microbroth dilution method relative to control; type: functional; method in brief: as §6
[23] = test system: Pseudomonas aeruginosa; assay: Synergistic antibacterial activity against Pseudomonas aeruginosa PAO1 assessed as bacterial growth inhibition incubated for overnight in presence of […] by microbroth dilution method relative to control; type: functional
Method in brief: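 Fixed-concentration combination MIC in TSB. The first agent was set in a two-fold dilution series (100 µL/well), then 50 µL/well of the second agent at a fixed concentration was added; PMBN was fixed at 30 µg/mL. Bacteria at OD 0.02 (50 µL) went into 150 µL of compounds, overnight at 37 °C. MIC was the lowest concentration without visible growth (<0.1 OD600).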

[24] = test system: Pseudomonas aeruginosa; assay: Synergistic antibacterial activity against Pseudomonas aeruginosa NCTC 13437 assessed as bacterial growth inhibition incubated for overnight in presence of PBMN by microbroth dilution method relative to control; type: functional; method in brief: as §6
[25] = test system: Escherichia coli; assay: Synergistic antibacterial activity against Escherichia coli NCTC 12923 assessed as bacterial growth inhibition incubated for overnight in presence of PBMN by microbroth dilution method relative to control; type: functional; method in brief: as §6
[26] = test system: Klebsiella pneumoniae; assay: Synergistic antibacterial activity against Klebsiella pneumoniae NCTC 13368 assessed as fold change in rifampicin MIC at <=0.25 times MIC incubated for overnight by microbroth dilution checkerboard assay relative to rifampicin alone; type: functional; method in brief: as §4
[27] = test system: Acinetobacter baumannii; assay: Synergistic antibacterial activity against Acinetobacter baumannii AYE assessed as fold change in rifampicin MIC at <=0.25 times MIC incubated for overnight by microbroth dilution checkerboard assay relative to rifampicin alone; type: functional; method in brief: as §3
[28] = test system: Acinetobacter baumannii; assay: Synergistic antibacterial activity against Acinetobacter baumannii ATCC 17978 assessed as fold change in rifampicin MIC at <=0.25 times MIC incubated for overnight by microbroth dilution checkerboard assay relative to rifampicin alone; type: functional; method in brief: as §3
[29] = test system: Pseudomonas aeruginosa; assay: Synergistic antibacterial activity against Pseudomonas aeruginosa PAO1 assessed as fold change in rifampicin MIC at <=0.25 times MIC incubated for overnight by microbroth dilution checkerboard assay relative to rifampicin alone; type: functional; method in brief: as §5
[30] = test system: Pseudomonas aeruginosa; assay: Synergistic antibacterial activity against Pseudomonas aeruginosa NCTC 13437 assessed as fold change in rifampicin MIC at <=0.25 times MIC incubated for overnight by microbroth dilution checkerboard assay relative to rifampicin alone; type: functional; method in brief: as §5
[31] = test system: Escherichia coli; assay: Synergistic antibacterial activity against Escherichia coli NCTC 12923 assessed as fold change in rifampicin MIC at <=0.25 times MIC incubated for overnight by microbroth dilution checkerboard assay relative to rifampicin alone; type: functional; method in brief: as §3
[32] = test system: Klebsiella pneumoniae; assay: Antibacterial activity against Klebsiella pneumoniae M6 assessed as bacterial growth inhibition incubated for overnight by microbroth dilution method
[33] = test system: Klebsiella pneumoniae; assay: Antibacterial activity against ESBL Klebsiella pneumoniae NCTC 13368 assessed as bacterial growth inhibition incubated for overnight by microbroth dilution method
[34] = test system: Enterococcus faecalis; assay: Antibacterial activity against vancomycin sensitive Enterococcus faecalis NCTC 775 assessed as bacterial growth inhibition incubated for overnight by microbroth dilution method

Row | SMILES | MIC [1] [µg/mL] | MIC [2] [µg/mL] | MIC [3] [µg/mL] | MIC [4] [µg/mL] | MIC [5] [µg/mL] | MIC [6] [µg/mL] | MIC [7] [µg/mL] | MIC [8] [µg/mL] | MIC [9] [µg/mL] | MIC [10] [µg/mL] | MIC [11] [µg/mL] | MIC [12] [µg/mL] | MIC [13] [µg/mL] | MIC [14] [µg/mL] | MIC [15] [µg/mL] | MIC [16] [µg/mL] | MIC [17] [µg/mL] | MIC [18] [µg/mL] | inhibition (INH) [19] [%] | inhibition (INH) [20] [%] | further results
1 | CCCCCCCCCCCCCCCCCCNC(=N)NCCCCN | > 128 | 8 (≈ 20.9 µM) | 4 (≈ 10.5 µM) | 2 (≈ 5.23 µM) | 2 (≈ 5.23 µM) | 2 (≈ 5.23 µM) | 128 (≈ 334 µM) | 16 (≈ 41.8 µM) | > 128 | > 128 | 16 | 16 | 2 | ≤ 0.125 | 16 | 32 | 4 | 4 (≈ 10.5 µM) | <20 | <20 | inhibition (INH) [21]: <20%; inhibition (INH) [22]: <20%; inhibition (INH) [23]: <20%; inhibition (INH) [24]: <20%; inhibition (INH) [25]: <20%; fold change (FC) [26]: 0; fold change (FC) [27]: >=4; fold change (FC) [28]: >=4; fold change (FC) [29]: 0; fold change (FC) [30]: 0; fold change (FC) [31]: 0; MIC [32]: > 128 µg/mL; MIC [33]: > 128 µg/mL; MIC [34]: 2 µg/mL (≈ 5.23 µM)
2 | CCCCC/C=C\C/C=C\CCCCCCCCNC(=N)NCCCCCCCCN | > 128 | 2 (≈ 4.6 µM) | 4 (≈ 9.2 µM) | 2 (≈ 4.6 µM) | 4 (≈ 9.2 µM) | 4 (≈ 9.2 µM) | 16 (≈ 36.8 µM) | 8 (≈ 18.4 µM) | > 128 | 8 (≈ 18.4 µM) | 8 | 4 | 2 | ≤ 0.125 | 16 | 16 | 8 | 4 (≈ 9.2 µM) | <20 | <20 | inhibition (INH) [21]: <20%; inhibition (INH) [22]: <20%; inhibition (INH) [23]: <20%; inhibition (INH) [24]: <20%; inhibition (INH) [25]: <20%; fold change (FC) [26]: >=4; fold change (FC) [27]: >=4; fold change (FC) [28]: 0; fold change (FC) [29]: 0; fold change (FC) [30]: 0; fold change (FC) [31]: 0; MIC [32]: 16 µg/mL (≈ 36.8 µM); MIC [33]: 32 µg/mL (≈ 73.6 µM); MIC [34]: 8 µg/mL (≈ 18.4 µM)
3 | CCCCC/C=C\C/C=C\CCCCCCCCNC(=N)NCCCCCCCCNC(=N)N | > 128 | 2 (≈ 4.19 µM) | 4 (≈ 8.39 µM) | 2 (≈ 4.19 µM) | 4 (≈ 8.39 µM) | 2 (≈ 4.19 µM) | 16 (≈ 33.6 µM) | 4 (≈ 8.39 µM) | > 128 | 8 (≈ 16.8 µM) | 8 | 0.5 | 1 | 1 | 16 | 16 | 8 | 2 (≈ 4.19 µM) | <20 | <20 | inhibition (INH) [21]: <20%; inhibition (INH) [22]: <20%; inhibition (INH) [23]: <20%; inhibition (INH) [24]: <20%; inhibition (INH) [25]: <20%; fold change (FC) [26]: >=4; fold change (FC) [27]: >=4; fold change (FC) [28]: >=4; fold change (FC) [29]: 0; fold change (FC) [30]: 0; fold change (FC) [31]: 0; MIC [32]: 16 µg/mL (≈ 33.6 µM); MIC [33]: 32 µg/mL (≈ 67.1 µM); MIC [34]: 4 µg/mL (≈ 8.39 µM)
